In the array DNA melting data of Ke et al. (doi:10.1101/2024.01.08.574731):

Experiments:
[1] = melting temperature; fluorescence melt of hairpins on a sequencing array, two-state fit, raised by 9.35 °C to match UV melts; conditions: sodium 0.088 M
How it was run: (§1)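 Folding enthalpy and melting temperature were estimated with bootstrapped two-state fits and combined across four replicates by inverse-variance weighting, with fitted temperatures raised by 9.35 °C to match UV melts. The data were Cy3 fluorescence of library hairpins, with annealed Cy3 and quencher oligos, on a sequenced MiSeq flow cell in 50 mM Na-HEPES pH 8.0, 25 mM NaCl, imaged in 2.5 °C steps up to 60 °C and normalised to pre-quench Cy3 and control constructs.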

[2] = folding enthalpy; higher = less favourable; fluorescence melt of hairpins on a sequencing array, two-state fit; conditions: sodium 0.088 M
How it was run: as §1

| Sequence | Tm [1] [°C] | folding enthalpy [2] [kcal/mol] |
| --- | --- | --- |
| GCGTCTCGACGC ((((....)))) | 68.6 | -26.9 |
| GCGTCTGACGC ((((...)))) | 56.7 | -24.1 |
| GCGTCTTCGAAAGAACGC (((..(((....)))))) | 46.6 | -26 |
| GCGTGACCACGC ((((....)))) | 61.3 | -21.2 |
| GCGTGAGACGC ((((...)))) | 51 | -18.8 |
| GCGTGAGGAAACCCACGC (((((.(....).))))) | 57.7 | -42.2 |
| GCGTGATGACGC ((((....)))) | 52.8 | -25.1 |
| GCGTGCGAAAGCACCCGC ((((((....)))..))) | 43.7 | -10.1 |
| GCGTGCGAAAGCATCCGC ((((((....)))..))) | 47.6 | -17.3 |
| GCGTGCGGAAACGCACAC (.(((((....))))).) | 50.3 | -8.53 |
| GCGTGCGGAAACGTACGC ((((.((....)).)))) | 66.3 | -31.7 |
| GCGTGCGGAAACGTGCGC (((..((....))..))) | 59.6 | -25.6 |
| GCGTGCGTACGC ((((....)))) | 64.8 | -13.7 |
| GCGTGGCGAAAGCAAAGC ((.(.((....)).).)) | 52.1 | -17.4 |
| GCGTGGCGAAAGCAATGC ((.(.((....)).).)) | 52.8 | -19.6 |
| GCGTGGCGAAAGCACCGC (((..((....))..))) | 62.2 | -31.9 |
| GCGTGGCGAAAGCCCGGC ((..(((....)))..)) | 57.8 | -14.9 |
| GCGTGGCGAAAGCGGCGC (((..((....))..))) | 67.7 | -40.4 |
| GCGTGGCGAAAGCTAAGC ((.(.((....)).).)) | 58.3 | -23.3 |
| GCGTGGCGACGC ((((....)))) | 65.1 | -16.4 |
| GCGTGGGGAAACCTGCGC (((..((....))..))) | 53.3 | -37 |
| GCGTGTAGACGC ((((....)))) | 58.5 | -21.4 |
| GCGTGTCCACGC ((((....)))) | 61.5 | -32.9 |
| GCGTGTCGACGC ((((....)))) | 55.4 | -24.6 |

| Sequence | Tm [1] [°C] | folding enthalpy [2] [kcal/mol] |
| --- | --- | --- |
| GCGTGTGGAAACGCACGC (((((.(....).))))) | 67.3 | -34.5 |
| GCGTGTGGAAACGCATGC ((.((.(....).)).)) | 47.4 | -23.4 |
| GCGTTAATACGC ((((....)))) | 51.1 | -21.1 |
| GCGTTACACGC ((((...)))) | 58.1 | -19.8 |
| GCGTTAGCGAAAGCTCGC (((..(((....)))))) | 44.2 | -12.5 |
| GCGTTAGGAAACTAATGC ((.((((....)))).)) | 47.5 | -43.2 |
| GCGTTAGGAAACTGACGC ((((.((....)).)))) | 53.6 | -42.5 |
| GCGTTATAACGC ((((....)))) | 55.5 | -30.4 |
| GCGTTCCGAAAGGATCGC (((.(((....))).))) | 61.6 | -35.4 |
| GCGTTCGAAAGAACCGC ((((((....))).))) | 54.3 | -23.8 |
| GCGTTCGCGAAAGCGCGC (((..(((....)))))) | 52.7 | -19.3 |
| GCGTTCGGAAACGAGTGC ((..(((....)))..)) | 41.8 | -25.7 |
| GCGTTCGGACGC ((((....)))) | 53.5 | -25.4 |
| GCGTTCTAACGC ((((....)))) | 58.5 | -25.8 |
| GCGTTGATACGC ((((....)))) | 53.1 | -23.1 |
| GCGTTGCGAAAGCATAGC ((..(((....)))..)) | 58.4 | -26.5 |
| GCGTTGGGAAACTGACGC ((((..(....)..)))) | 49.7 | -35.3 |
| GCGTTGTCACGC ((((....)))) | 52.2 | -22.4 |
| GCGTTTCAACGC ((((....)))) | 60.2 | -27.6 |
| GCGTTTCACGC ((((...)))) | 59.1 | -34.8 |
| GCGTTTCCACGC ((((....)))) | 53.5 | -22.6 |
| GCGTTTCGAAAGAACGC (((.(((....)))))) | 57.6 | -33.8 |
| GCGTTTGCGAAAGCACGC (((..(((....)))))) | 55.2 | -22.6 |
| GCGTTTGGAAACAAGCGC (((.(((....))).))) | 54.6 | -45.6 |

| Sequence | Tm [1] [°C] | folding enthalpy [2] [kcal/mol] |
| --- | --- | --- |
| GCGTTTGGAAACGAACGC (((((.(....).))))) | 55.7 | -61.3 |
| GCGTTTTAACGC ((((....)))) | 57.7 | -26.5 |
| GCTAAAGCGAAAGCTAGC (((..(((....)))))) | 47.3 | -21.4 |
| GCTAACCCGAAAGGGAGC (((..(((....)))))) | 41.1 | -15.6 |
| GCTAACGAAAGTTATAGC ((((((....)))..))) | 36 | -24.2 |
| GCTAACGAAAGTTGTAGC ((((((....)))..))) | 38.3 | -20.6 |
| GCTAACGAAAGTTTGAGC ((((((....)))..))) | 32.6 | -15.6 |
| GCTAACGAAAGTTTTAGC ((((((....)))..))) | 33.6 | -17.4 |
| GCTAACGCGAAAGCGAGC (((..(((....)))))) | 45.2 | -15.2 |
| GCTAAGACGAAAGTCAGC (((..(((....)))))) | 44.3 | -20.4 |
| GCTAAGCGAAAGCAAAGC (((..((....))..))) | 40.8 | -17.5 |
| GCTAAGCGAAAGCACAGC (((..((....))..))) | 42.7 | -21.7 |
| GCTAAGCGAAAGCAGAGC (((..((....))..))) | 43.4 | -23.9 |
| GCTAAGCGAAAGCATAGC ((((.((....)).)))) | 54.8 | -27 |
| GCTAAGCGAAAGCTAAGC (((.(((....))).))) | 51.5 | -41.1 |
| GCTAAGCGAAAGCTATGC ((..(((....)))..)) | 43.5 | -20.4 |
| GCTAAGCGAAAGCTCCGC ((..(((....)))..)) | 26.9 | -10.6 |
| GCTAAGCGAAAGCTGAGC (((.(((....))).))) | 56.1 | -42.3 |
| GCTAAGTCGAAAGACAGC (((..(((....)))))) | 41.2 | -20.2 |
| GCTAATACGAAAGTAAGC (((..(((....)))))) | 29.5 | -14.1 |
| GCTAATCCGAAAGGAAGC (((..(((....)))))) | 33.1 | -16.5 |
| GCTAATCGAAAGATAAGC (((.(((....))).))) | 42.8 | -26.2 |
| GCTAATCGAAAGATGAGC (((.(((....))).))) | 47.8 | -31.4 |
| GCTACAGGAAACTGTAAC (.(((((....))))).) | 30.3 | -12.8 |

| Sequence | Tm [1] [°C] | folding enthalpy [2] [kcal/mol] |
| --- | --- | --- |
| GCTACAGGAAACTGTAGC (((((((....))))))) | 63.7 | -47.9 |
| GCTACCCCGAAAGGGAGC (((..(((....)))))) | 46.9 | -22.8 |
| GCTACCCGAAAGGGAGC (((.(((....)))))) | 55.5 | -23.1 |
| GCTACCGAAAGGTACAGC ((((((....)))..))) | 42.5 | -13.6 |
| GCTACCGAAAGGTATAGC ((((((....)))..))) | 44.4 | -18.2 |
| GCTACCGAAAGGTCGAGC ((((((....)))..))) | 37 | -16.3 |
| GCTACCGAAAGGTTAAGC ((((((....)))..))) | 39.4 | -19.6 |
| GCTACCGAAAGGTTCAGC ((((((....)))..))) | 35.5 | -16.3 |
| GCTACCGAAAGGTTTAGC ((((((....)))..))) | 38.5 | -17.6 |
| GCTACCGGAAACGGCAGC (((.(((....))).))) | 51.8 | -38.7 |
| GCTACGCGAAAGCATAGC ((((.((....)).)))) | 53.9 | -28 |
| GCTACGCGAAAGCATCGC ((.(.((....)).).)) | 30.7 | -9.49 |
| GCTACGCGAAAGCGCCGC ((..(((....)))..)) | 36.8 | -10.9 |
| GCTACGCGAAAGCGGCGC ((..(((....)))..)) | 60.5 | -19.6 |
| GCTACGCGAAAGCGGTGC ((..(((....)))..)) | 56 | -16 |
| GCTACGCGAAAGCTTAGC ((((.((....)).)))) | 55.4 | -20.8 |
| GCTACGCGAAAGCTTCGC ((.(.((....)).).)) | 37.6 | -10.3 |
| GCTACGGGAAACCATAGC ((((.((....)).)))) | 39.4 | -31 |
| GCTACGGGAAACCGCAGC (((.(((....))).))) | 49.7 | -41.7 |
| GCTACGGGAAACCGTAAC (.(((((....))))).) | 36.1 | -13.7 |
| GCTACTCGAAAGAGAGC (((.(((....)))))) | 44.8 | -25.4 |
| GCTAGAACGAAAGTTAGC (((..(((....)))))) | 38.3 | -26.6 |
